# Source: the RNAGym collection of RNA variant scans (doi:10.1126/science.aae0568)
# This sample holds only a part of the variants without activity.
# B1: tRNA (parent)
# chain: GUUCCGUUGGCGUAAUGGUAACGCGUCUCCCUCCUAAGGAGAAGACUGCGGGUUCGAGUCCCGUACGGAACG
# Variants of: B1
# Assay: yeast fitness relative to wild type (ratio to wild type); higher = fitter; tRNA-Arg(CCU), competitive growth, 37 C, YPD
# Procedure, shortened: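 Start and end populations of a pooled competition were compared by 100-nucleotide paired-end sequencing of gene amplicons. The Saccharomyces cerevisiae strains carried tRNA-Arg(CCU) gene variants at the native genomic locus, synthesised with a 3% per-site mutation rate at 69 sites, and competed in YPD at 37°C for 24 hours in six parallel replicates. Darwinian fitness relative to wild type was based on the change in genotype frequencies. Genotypes required ≥ 100 starting reads, and estimates < 0.5 were set to 0.5.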
row,Variant,yeast fitness
1,GUUCCGUUGGCGUAAUGGUAACGCGUCGCCCUCCUAGGGAGAAGACUGCGGGUUCGAGUCCCGUACGGAACG,0.586
2,GUUCCGUUGGCGUAAUGGUAACGCGUCGCCCUGCUAAGGAGAAGACUGCGGGUUCGAGUCCCGUACGCAACG,≤ 0.5
3,GUUCCGUUGGCGUAAUGGUAACGCGUCGCCUUCCUAAGGAGAAGACUGGGGGUUCGAGUCCCGUACGGAACG,≤ 0.5
4,GUUCCGUUGGCGUAAUGGUAACGCGUCGCCGUCCUAAGGAGAAGACUGCGGGUUCGAGUCCCGUACGGAACG,0.629
5,GUUCCGUUGGCGUAAUGGUAACGCGUCGCCUUCCUAAGGAGAAGACUGCGGGUUCGAGUCCCGUACGGAACG,0.544
6,GUUCCGUUGGCGUAAUGGUAACGCGUCGCCGUCCUAAGGAGAAGACUGCGGGUUCGCGUCCCGUAUGGAACG,≤ 0.5
7,GUUCCGUUGGCGUAAUGGUAACGCGUCGCCUUCCUAAGGAGAAGACUGCGGGUUCGAGUCCCGUACGGUACG,0.524
8,GUUCCGUUGGCGUAAUGGUAACGCGUCCCCCUCCUAAGGAGAAGACUGCGAGUUCGAGACCCGUCCGGAACG,≤ 0.5
9,GUUCCGUUGGCGUAAUGGUAACGCGUCCCCCUCCUAAGGAGAAGACUGCGGGUUCGAGUCCCUUACGGAACG,0.521
10,GUUCCGUUGGCGUAAUGGUAACGCGUCCCCCUCCUAAGGAGAAGACUGCGGGUUCGAGUCCCAUACGGAACG,0.939
11,GUUCCGUUGGCGUAAUGGUAACGCGUCCCCCUCCUAAGGAGAAGACUGCGGGUUCGAGUCCCCUACGGAACG,0.611
12,GUUCCGUUGGCGUAAUGGUAACGCGUCCCCCCCCUAAGGAGAAGACUGCGGGUUCGAGUACCGUACGGAACG,≤ 0.5
13,GUUCCGUUGGCGUAAUGGUAACGCGUCCCCCUCCUAAGGAGAAGACUGCGGCUUCGAGUCCCGAACGGAACG,≤ 0.5
14,GUUCCGUUGGCGUAAUGGUAACGCGUCGCCCUCCUAAGGAGAGAACUGCGGGUUCGAGUCCCGUACGGAACG,≤ 0.5
15,GUUCCGUUGGCGUAAUGGUAACGCGUCGCCCUCCUAAGGAGUAGACUGCGGGUUCGAGUCCCGUACGGAACG,0.71
16,GUUCCGUUGGCGUAAUGGUAACGCGUCGCCCUCCUAAGGUGAAGACUGCGGGUUCAAGUCCCGUACGGAACG,1.02
17,GUUCCGUUGGCGUAAUGGUAACGCGUCCCCCUCCUAAGGAGAAGACUGCGGGUCCGAGUCCCGUACGGAACG,0.909
18,GUUCCGUUGGCGUAAUGGUAACGCGUCCCCCUCCUAAGGAGAAGACUGCGGGUUCGAUUCCCGUGCAGAACG,≤ 0.5
19,GUUCCGUUGGCGUAAUGGUAACGCGUCCCCCUCCUAAGGAGAAGACCGCGGGUUCGAGUCCCGUACGGAGCG,0.743

row,Variant,yeast fitness
1,GUUCCGUUGGCGUAAUGGUAACGCGUCGCCCUCCUUAGGAGAAGAUUGCGGGUUCGAGUCUCGUACGGAACG,≤ 0.5
2,GUUCCGUUGGCGUAAUGGUAACGCGUCGCCCUCCUAAGGAGAAGACUGCGGGUUCGUGUCCCGUACGGAUCG,0.721
3,GUUCCGUUGGCGUAAUGGUAACGCGUCCCCCUCCUAAGGAGAAGACUGCGAGUUUGAGUCCCGUAGGGAACG,0.553
4,GUUCCGUUGGCGUAAUGGUAACGCGUCCCCCCCUUAAGGAGAAGUCUGCGGGUUCGAGUCCCGUACGGAUCG,0.584
5,GUUCCGUUGGCGUAAUGGUAACGCGUCGACCUCCUAAGGAGAAGACUGCGGGUUCAAGUCCCGUACGGAACG,≤ 0.5
6,GUUCCGUUGGCGUAAUGGUAACGCGUCGCCCUCUUAAGGAGAAGUCUGCGGGUUCGAGUCCCGUACGGAACG,0.52
7,GUUCCGUUGGCGUAAUGGUAACGCGUCCCCCUCCUAAGGAGAAGACUGCGGGUUCAAGUCCCGUACGGAACG,0.933
8,GUUCCGUUGGCGUAAUGGUAACGCGUCCCCCCCCUAAGGAGAAGACUGCGGGUUCGAGUCCCGUACGGAACG,0.935
9,GUUCCGUUGGCGUAAUGGUAACGCGUCCCCCACCUAAGGAGAAGACUGCGGGUUCGAGUCCCGUACGGAACG,0.754
10,GUUCCGUUGGCGUAAUGGUAACGCGUCGCCCUCGUAAGGAGAACACUGCGGGUUCGAGUCGCGUACGGAACG,0.558
11,GUUCCGUUGGCGUAAUGGUAACGCGUCGACCUCCUAAGGACAUGACCGCGGGUUCGAGUCCCGUAGGGAACG,≤ 0.5
12,GUUCCGUUGGCGUAAUGGUAACGCGUCCCCCUCCUAAGGAGAAGACUGCGGGUUCGAGUCCCCAAGGGAACG,≤ 0.5
13,GUUCCGUUGGCGUAAUGGUAACGCGUCGCCCUCCUAAGGAGAAGACUGCGGGUUGGAGUCCCGUACGGAACG,≤ 0.5
14,GUUCCGUUGGCGUAAUGGUAACGCGUCGCCCUCCUAAGGAGAAGACUGCGGGUUCGAGUCUCGUACGGAACG,0.808
15,GUUCCGUUGGCGUAAUGGUAACGCGUCGCCCUCCUAAGGAGAAGACUGCGGGUUCGAGUCGCGUACGGAACG,0.634
16,GUUCCGUUGGCGUAAUGGUAACGCGUCCCCCUCCUAAGGAGAAGACUGCGGAUUCGAGUCCCGUACGGUACG,0.592
17,GUUCCGUUGGCGUAAUGGUAACGCGUCGCCCUCGUGAGGAGAACACUGCGGGUUCGAGUCGCGUACGGAACG,≤ 0.5
18,GUUCCGUUGGCGUAAUGGUAACGCGUCGCCCUCCUAAGGUGAAGACUGCGGGUUCGAGUCCCGUACGGCACG,0.629
